Reference: ChEMBL document CHEMBL4118144, “Design, Synthesis, and Testing of Potent, Selective Hepsin Inhibitors via Application of an Automated Closed-Loop Optimization Platform” (J Med Chem, 2018)

Tests used:
[1] = Half life in human liver microsomes at 3 uM preincubated for 5 mins followed by NADPH addition by LC-MS/MS analysis; assay type: ADME, microsome
[2] = biological target: Prothrombin (Homo sapiens) (UniProt P00734); assay: Inhibition of human thrombin using Z-Gly-Pro-Arg-AMC as substrate at 1 uM after 60 mins by fluorescence spectrophotometric method relative to control
In short: (§1)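 Panel of ten serine proteases; percent inhibition read at compound concentrations of 1 µM and 10 µM, each value the mean of 2 experiments.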

[3] = biological target: T1, Chymase (Homo sapiens) (UniProt P23946); assay: Inhibition of human chymase using Suc-Ala-Ala-Pro-Phe-AMC as substrate at 1 uM after 120 mins by fluorescence spectrophotometric method relative to control; in short: as §1
T1 sequence (whole entry): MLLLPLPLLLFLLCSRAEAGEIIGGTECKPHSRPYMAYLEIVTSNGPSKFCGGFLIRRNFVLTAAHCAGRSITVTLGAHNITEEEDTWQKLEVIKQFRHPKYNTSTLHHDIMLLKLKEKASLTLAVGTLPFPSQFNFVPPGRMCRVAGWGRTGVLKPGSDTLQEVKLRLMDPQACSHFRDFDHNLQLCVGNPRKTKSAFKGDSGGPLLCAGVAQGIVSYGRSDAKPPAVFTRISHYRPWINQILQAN

[4] = biological target: T1, Chymase (Homo sapiens); assay: Inhibition of human chymase using Suc-Ala-Ala-Pro-Phe-AMC as substrate at 10 uM after 120 mins by fluorescence spectrophotometric method relative to control; in short: as §1
[5] = biological target: T2, Neutrophil elastase (Homo sapiens) (UniProt P08246); assay: Inhibition of elastase (unknown origin) at 1 uM relative to control; in short: as §1
T2 sequence (whole entry): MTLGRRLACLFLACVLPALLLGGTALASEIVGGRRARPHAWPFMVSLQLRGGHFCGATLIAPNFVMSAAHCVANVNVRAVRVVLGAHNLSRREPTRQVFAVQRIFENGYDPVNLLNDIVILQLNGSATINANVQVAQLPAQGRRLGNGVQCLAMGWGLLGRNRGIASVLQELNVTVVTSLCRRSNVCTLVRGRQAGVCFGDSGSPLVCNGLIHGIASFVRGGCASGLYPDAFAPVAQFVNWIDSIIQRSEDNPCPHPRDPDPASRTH

[6] = biological target: T2, Neutrophil elastase (Homo sapiens); assay: Inhibition of elastase (unknown origin) at 10 uM relative to control; in short: as §1
[7] = biological target: T3, Tryptase (Homo sapiens) (UniProt Q9BZJ3+Q15661+Q9NRR2); assay: Inhibition of recombinant full length human tryptase usingZ-Gly-Pro-Arg-AMC as substrate at 1 uM after 60 mins by fluorescence spectrophotometric method relative to control; assay type: protein assay; in short: as §1
[8] = biological target: T3, Tryptase (Homo sapiens); assay: Inhibition of recombinant full length human tryptase usingZ-Gly-Pro-Arg-AMC as substrate at 10 uM after 60 mins by fluorescence spectrophotometric method relative to control; assay type: protein assay; in short: as §1
[9] = biological target: T4, Trypsin (Homo sapiens) (UniProt P07477+P07478+P35030); assay: Inhibition of human trypsin using Z-Gly-Pro-Arg-AMC as substrate at 1 uM after 60 mins by fluorescence spectrophotometric method relative to control; assay type: protein assay; in short: as §1
[10] = biological target: T4, Trypsin (Homo sapiens); assay: Inhibition of human trypsin using Z-Gly-Pro-Arg-AMC as substrate at 10 uM after 60 mins by fluorescence spectrophotometric method relative to control; assay type: protein assay; in short: as §1
[11] = biological target: T2, Neutrophil elastase (Homo sapiens); assay: Inhibition of human ELA2 using N-MeOSuc-Ala-Ala-Pro-Val-pNA as substrate at 1 uM after 60 mins by spectrophotometric method relative to control; in short: as §1
[12] = biological target: T5, Suppressor of tumorigenicity 14 protein (Homo sapiens) (UniProt Q9Y5Y6); assay: Inhibition of matriptase (unknown origin) using BOC-QAR-AMC as substrate at 1 uM after 15 mins by fluorescence assay relative to control; in short: as §1
T5 sequence (whole entry): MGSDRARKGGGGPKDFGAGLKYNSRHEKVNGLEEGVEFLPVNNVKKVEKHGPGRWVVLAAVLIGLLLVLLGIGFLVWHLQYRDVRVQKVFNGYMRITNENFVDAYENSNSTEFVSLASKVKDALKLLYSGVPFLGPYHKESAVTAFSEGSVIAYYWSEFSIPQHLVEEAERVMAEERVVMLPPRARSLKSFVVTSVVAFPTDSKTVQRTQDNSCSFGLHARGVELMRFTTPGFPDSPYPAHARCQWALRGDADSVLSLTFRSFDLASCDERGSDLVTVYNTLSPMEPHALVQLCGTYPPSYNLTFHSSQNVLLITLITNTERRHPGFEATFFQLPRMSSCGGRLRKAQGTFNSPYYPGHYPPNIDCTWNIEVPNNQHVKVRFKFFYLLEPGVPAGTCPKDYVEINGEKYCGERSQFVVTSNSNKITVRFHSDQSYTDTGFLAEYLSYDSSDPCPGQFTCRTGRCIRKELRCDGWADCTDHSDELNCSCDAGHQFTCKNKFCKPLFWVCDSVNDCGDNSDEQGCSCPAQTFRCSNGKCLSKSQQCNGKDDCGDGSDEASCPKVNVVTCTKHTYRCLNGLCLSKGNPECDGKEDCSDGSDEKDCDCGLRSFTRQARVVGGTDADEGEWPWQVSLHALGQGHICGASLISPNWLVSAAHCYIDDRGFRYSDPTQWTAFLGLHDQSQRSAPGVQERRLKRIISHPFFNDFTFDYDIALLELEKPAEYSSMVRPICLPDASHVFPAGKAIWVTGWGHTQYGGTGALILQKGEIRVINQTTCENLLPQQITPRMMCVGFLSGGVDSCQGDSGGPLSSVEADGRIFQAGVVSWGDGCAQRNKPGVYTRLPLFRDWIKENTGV

[13] = biological target: T6, Hepatocyte growth factor activator serine protease (Homo sapiens) (UniProt Q04756); assay: Inhibition of C-terminal 10-His tagged recombinant human HGFA (Gln36 to Ser655 residues) expressed in mouse […] cells 10 uM after 15 mins by fluorescence assay relative to control; assay type: cell-based
T6 sequence (whole entry): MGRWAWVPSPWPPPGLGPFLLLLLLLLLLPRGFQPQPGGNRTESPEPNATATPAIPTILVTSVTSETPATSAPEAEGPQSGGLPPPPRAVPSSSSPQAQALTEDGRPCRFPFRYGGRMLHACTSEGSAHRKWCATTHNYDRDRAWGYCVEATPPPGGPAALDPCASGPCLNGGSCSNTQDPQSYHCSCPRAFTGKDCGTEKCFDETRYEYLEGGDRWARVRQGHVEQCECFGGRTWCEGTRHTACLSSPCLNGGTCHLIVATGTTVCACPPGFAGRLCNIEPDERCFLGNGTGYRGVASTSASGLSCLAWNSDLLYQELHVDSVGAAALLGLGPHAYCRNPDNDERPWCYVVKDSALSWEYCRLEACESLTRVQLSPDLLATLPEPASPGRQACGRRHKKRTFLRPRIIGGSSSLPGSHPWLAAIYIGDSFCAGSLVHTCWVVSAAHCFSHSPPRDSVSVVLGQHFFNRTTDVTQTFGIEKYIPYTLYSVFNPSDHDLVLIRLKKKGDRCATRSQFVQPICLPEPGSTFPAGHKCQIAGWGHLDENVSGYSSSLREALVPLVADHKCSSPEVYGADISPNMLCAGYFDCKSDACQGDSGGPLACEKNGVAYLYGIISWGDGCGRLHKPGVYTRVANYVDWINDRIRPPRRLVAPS

SMILES | half-life at 3 µM [1] | inhibition [2] | inhibition [3] | inhibition [4] | inhibition [5] | inhibition [6] | inhibition [7] | inhibition [8] | inhibition [9] | inhibition [10] | inhibition [11] | inhibition [12] | inhibition [13]
Cc1ccc(S(=O)(=O)N[C@@H](C(=O)Nc2ccc(C(=N)N)cc2)C2CCCCC2)cc1 | 89 min | 11% | < 10% | < 10% | < 10% | < 10% | 52% | 98% | 83% | 96% | < 10% | < 10% | 22%
Cc1ccc(S(=O)(=O)N[C@@H](C(=O)Nc2ccc(C(=N)N)cc2)c2ccccc2)cc1 | 53 min | < 10% | < 10% | < 10% | < 10% | < 10% | 27% | 80% | 54% | 93% | < 10% | < 10% | 24%
N=C(N)c1ccc(NC(=O)[C@H](NS(=O)(=O)c2ccc(F)cc2)C2CCCCC2)cc1 | 16 min | < 10% | < 10% | < 10% | < 10% | < 10% | 40% | 91% | 77% | 97% | < 10% | < 10% | 24%
